# The other results are listed elsewhere or left out. Active and inactive are the calls of the source.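 Rule for the calls, unless noted: active = mean of duplicate thallium-flux fluorescence ratios in parental host cells more than 5 SD below the buffer control mean (cut at about 0.38 in these data); inactive = the rest.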
# System: not listed separately
# Experiment: thallium flux effects in parental CHO cells, counter-screen for KCNQ1 inhibitor project, cell-based, Tl flux (AID 588366);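 note: ratio is peak minus minimum fluorescence divided by baseline fluorescence; actives read low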
# Conditions: parental CHO-K1, FluxOR thallium flux fluorescence ratio; at 10 µM; active compounds read low; zero means no signal rise above baseline
# Method in brief: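 Assay system: CHO-K1 parental line without KCNQ1; Control set: buffer-only controls; Detection: kinetic Tl+ flux fluorescence with FluxOR dye; Schedule: FluxOR dye loading 90 min, compound exposure 20 min, room temperature.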
row,SMILES,fluorescence ratio (Tl flux)
1,O=C(NCCc1ccccc1)c1ccc2c(c1)N(Cc1ccccc1)CCS2,0.426 (inactive)
2,COc1ccc(S(=O)(=O)/N=C2\C=C(NS(=O)(=O)c3ccccc3)C(=O)c3ccccc32)cc1,0.44 (inactive)
3,CCn1c(C)c(C)c2cc(C(=O)N3CCN(c4cccc(C)c4C)CC3)ccc21,0.475 (inactive)
4,Cc1cccc(-n2cc(CN3CCN(C(=O)c4ncn[nH]4)CC3)c(-c3cccc(F)c3)n2)c1,0.435 (inactive)
5,CCOC(=O)C1CCN(c2ncnc3c2oc2ccc(Br)cc23)CC1,0.39 (inactive)
6,CCc1noc(C)c1C(=O)Oc1ccc(N(C)S(=O)(=O)c2ccc(C)c(C)c2)cc1,0.408 (inactive)
7,S=C(NCC1CCCO1)N1CCN(c2ccc(Cl)c(Cl)c2)CC1 (stereo not given),0.501 (inactive)
8,O=C(Nc1ccc2ccccc2c1)Nc1ccc2snnc2c1,0.539 (inactive)
9,CC1CCCN(C(C(=O)Nc2ccc(C(C)C)cc2)c2ccc3c(c2)OCO3)C1 (stereo not given),0.429 (inactive)
10,CCOc1ccc(CN2CCN(Cc3c[nH]c4ccccc34)CC2)cc1,0.441 (inactive)
11,COc1ccc(-c2csc3ncnc(N4CCN(S(=O)(=O)c5cccc(F)c5)CC4)c23)cc1,0.403 (inactive)
12,Cc1cc(Br)ccc1NC(=O)c1cnc(N2CCN(c3ccccn3)CC2)c2ccccc12,0.444 (inactive)
13,Cc1nc(N2CCN(c3ccccn3)CC2)c2c(C)c(C(=O)Nc3ccc(F)cc3)sc2n1,0.324 (active)
14,CC(C)OC(=O)C(C#N)c1nc2ccccc2nc1N1CCN(Cc2ccccc2)CC1 (stereo not given),0.382 (inactive)
15,CC(C)OCCCNc1ncnc2c1[nH]c1ccc(F)cc12,0.443 (inactive)
16,CCSc1nsc(NC(=O)Nc2cccc(C(C)=O)c2)n1,0.514 (inactive)
17,COc1ccc(Cl)cc1NC(=O)C(C)N1CCc2ccccc21 (stereo not given),0.428 (inactive)
18,Cc1nc(N2CCN(c3ccccn3)CC2)c2c(C)c(C(=O)Nc3ccc(F)c(Cl)c3)sc2n1,0.345 (active)
19,Cn1nc(-c2ccc(Cl)cc2)c2cc(C(=O)NCc3ccco3)sc21,0.454 (inactive)
20,Cc1ccc(S(=O)(=O)Nc2ccc3ncccc3c2)cc1,0.499 (inactive)

row,SMILES,fluorescence ratio (Tl flux)
1,Cc1nc2ccccc2cc1OCc1ccc(F)cc1,0.438 (inactive)
2,COc1ccc(-c2cc(C(F)(F)F)nc(S(C)(=O)=O)n2)cc1OC,0.445 (inactive)
3,C=CCSc1nsc(NC(=O)Nc2cccc(C(C)=O)c2)n1,0.489 (inactive)
4,COc1ccc(Nc2ncnc3sc(-c4ccccc4)cc23)c(OC)c1,0.403 (inactive)
5,CCC(=C/c1sc2ccc3ccccc3c2[n+]1C)/C=C1\Sc2ccc3ccccc3c2N1C,0.508 (inactive)
6,Clc1cccc(-c2nc(NCC3CCCO3)c3ccccc3n2)c1 (stereo not given),0.394 (inactive)
7,Cn1nccc1C(=O)NC1CCCc2c1cnn2-c1ccc(F)cc1F (stereo not given),0.47 (inactive)
8,O=C(CCN1c2ccccc2Sc2ccccc21)Nc1ccccc1,0.384 (inactive)
9,S=C(Nc1cccc(Cl)c1)Nc1ccc2c(c1)OCCO2,0.444 (inactive)
10,COC(=O)c1ccc(NC(=O)Nc2ccc(C)cc2)cc1,0.504 (inactive)
11,Cc1cc(C)cc(NC(=O)NC2CCCCCCC2)c1,0.465 (inactive)
12,CCN(CC)CC(=O)Nc1sc2c(c1C(=O)c1ccccc1C)CCC2,0.444 (inactive)
13,Cc1oc2c(F)c(F)c(F)c(F)c2c1S(=O)(=O)Nc1cccc(C(F)(F)F)c1,0.531 (inactive)
14,CC(C)(CCl)C(=O)Nc1ccc(Sc2ccc(F)cc2)cc1,0.393 (inactive)
15,C=CCOC(=O)C1=C(C)NC(SCC(=O)OCC)=C(C#N)C1c1ccc(C)cc1 (stereo not given),0.425 (inactive)
16,O=C(Nc1ccc(Cl)c(Cl)c1)N1CC=C(c2ccccc2)CC1,0.411 (inactive)
17,O=C(NC(=S)Nc1ccccc1C(=O)O)c1ccc(-c2ccc(Br)cc2)o1,0.46 (inactive)
18,Cc1cccc(NC(=S)Nc2ccc(Cl)c(Cl)c2)c1,0.565 (inactive)
19,CCOC(=O)c1cnc(SC)nc1Sc1ccc(Cl)cc1Cl,0.406 (inactive)
20,O=C1CCc2cc(S(=O)(=O)N3CCC(C(=O)NCc4ccccc4Cl)CC3)ccc2N1,0.447 (inactive)

# Molecular target: Potassium voltage-gated channel subfamily KQT member 1 (Homo sapiens) (UniProt P51787)
# Experiment: KCNQ1 channel inhibitors, confirmation, orthogonal assay, cell-based, automated electrophysiology (AID 624120;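 active = KCNQ1 current drop exceeding 3 SD of negative control wells, seen in both duplicate runs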)
# Conditions: KCNQ1-CHO cells, automated patch clamp current; at 10 µM
# Method in brief: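 Material: CHO cells expressing human KCNQ1 potassium channel; replication: duplicates; probe or stimulus: voltage stimulus of 2,000 ms steps to +40 mV, -80 mV holding; measured by: automated perforated-patch voltage clamp using amphotericin B; medium: pH 7.4 external buffer; dosing: single test compound dose of 10 µM final; read-out: steady-state current change vs pre-compound, percent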
# Sequence of Potassium voltage-gated channel subfamily KQT member 1 (Homo sapiens) (P51787 whole entry, looked up): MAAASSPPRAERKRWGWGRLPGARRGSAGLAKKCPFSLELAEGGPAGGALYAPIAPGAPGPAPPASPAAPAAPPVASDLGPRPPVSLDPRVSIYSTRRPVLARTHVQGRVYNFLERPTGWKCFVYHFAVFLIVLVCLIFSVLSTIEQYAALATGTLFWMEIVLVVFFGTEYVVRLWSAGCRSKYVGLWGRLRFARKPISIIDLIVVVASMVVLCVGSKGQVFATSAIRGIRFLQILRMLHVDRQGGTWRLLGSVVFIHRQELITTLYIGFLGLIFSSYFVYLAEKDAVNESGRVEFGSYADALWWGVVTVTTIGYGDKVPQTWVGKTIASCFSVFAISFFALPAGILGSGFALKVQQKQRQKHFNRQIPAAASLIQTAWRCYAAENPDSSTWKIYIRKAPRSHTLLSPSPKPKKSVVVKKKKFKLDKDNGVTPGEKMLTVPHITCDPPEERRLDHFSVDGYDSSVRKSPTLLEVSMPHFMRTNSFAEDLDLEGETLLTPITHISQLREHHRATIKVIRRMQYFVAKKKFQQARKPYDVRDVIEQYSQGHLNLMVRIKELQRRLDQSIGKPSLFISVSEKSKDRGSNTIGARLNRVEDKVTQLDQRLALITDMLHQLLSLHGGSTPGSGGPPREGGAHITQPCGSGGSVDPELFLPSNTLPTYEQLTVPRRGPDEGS
row,SMILES,outcome
1,CCn1c(C)c(C)c2cc(C(=O)N3CCN(c4cccc(C)c4C)CC3)ccc21,inactive
2,CCOC(=O)C1CCN(c2ncnc3c2oc2ccc(Br)cc23)CC1,inactive
3,CCc1noc(C)c1C(=O)Oc1ccc(N(C)S(=O)(=O)c2ccc(C)c(C)c2)cc1,inactive
4,S=C(NCC1CCCO1)N1CCN(c2ccc(Cl)c(Cl)c2)CC1 (stereo not given),active
5,CC1CCCN(C(C(=O)Nc2ccc(C(C)C)cc2)c2ccc3c(c2)OCO3)C1 (stereo not given),inactive
6,COc1ccc(-c2csc3ncnc(N4CCN(S(=O)(=O)c5cccc(F)c5)CC4)c23)cc1,inactive
7,Cc1cc(Br)ccc1NC(=O)c1cnc(N2CCN(c3ccccn3)CC2)c2ccccc12,inactive
8,CC(C)OCCCNc1ncnc2c1[nH]c1ccc(F)cc12,active
9,CCSc1nsc(NC(=O)Nc2cccc(C(C)=O)c2)n1,inactive
10,COc1ccc(Cl)cc1NC(=O)C(C)N1CCc2ccccc21 (stereo not given),inactive
11,Cc1nc2ccccc2cc1OCc1ccc(F)cc1,inactive
12,C=CCSc1nsc(NC(=O)Nc2cccc(C(C)=O)c2)n1,inactive
13,Clc1cccc(-c2nc(NCC3CCCO3)c3ccccc3n2)c1 (stereo not given),inactive
14,Cn1nccc1C(=O)NC1CCCc2c1cnn2-c1ccc(F)cc1F (stereo not given),inactive
15,O=C(CCN1c2ccccc2Sc2ccccc21)Nc1ccccc1,inactive
16,Cc1cc(C)cc(NC(=O)NC2CCCCCCC2)c1,active
17,CCN(CC)CC(=O)Nc1sc2c(c1C(=O)c1ccccc1C)CCC2,inactive
18,C=CCOC(=O)C1=C(C)NC(SCC(=O)OCC)=C(C#N)C1c1ccc(C)cc1 (stereo not given),active
19,O=C(Nc1ccc(Cl)c(Cl)c1)N1CC=C(c2ccccc2)CC1,inactive
20,CCOC(=O)c1cnc(SC)nc1Sc1ccc(Cl)cc1Cl,inactive
